One test deals with kidney. The test can be described thus: Inhibition of DNA synthesis in primary rabbit kidney cells assessed as inhibition of [3H]thymidine incorporation into DNA at 100 ug/mL. Type of test: functional, cell-based. Particulars: Oryctolagus cuniculus. In a few lines:
(§1)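 Host-cell DNA synthesis in primary rabbit kidney cells, measured as [methyl-3H]thymidine incorporation into DNA. ID50 is the dose inhibiting thymidine incorporation by 50%. The highest concentration tested was 100 μg/mL.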
(In general: Uptake of a labelled nucleoside into DNA is a usual measure of proliferation.)

The test system of a further test is Coxsackievirus B4. The test can be described thus: Antiviral activity against Coxsackievirus B4 infected in human HeLa cells assessed as inhibition of virus-induced cytopathogenicity treated immediately after virus adsorption measured 2 days after virus infection. Particulars: Enterovirus B, 48 h. The test is classed as functional. (In general: Damage to the host cells serves as the signal in cytopathic effect assays.)

The subject of another test is Poliovirus 1. In words: Antiviral activity against Poliovirus type 1 infected in human HeLa cells assessed as inhibition of virus-induced cytopathogenicity treated immediately after virus adsorption measured 2 days after virus infection. Particulars: Enterovirus C, 48 h. The test is classed as functional.
A further test concerns Human alphaherpesvirus 1. The test can be described thus: Antiviral activity against Herpes simplex virus 1 infected in primary rabbit kidney cells assessed as inhibition of virus-induced cytopathogenicity treated immediately after virus adsorption measured 3 days after virus infection. The test is classed as functional. Particulars: Human alphaherpesvirus 1, 72 h. In a few lines:
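Compound added right after virus adsorption; 100 CCID50 virus per culture. Cytopathogenicity was scored once complete in untreated infected controls. The value is the concentration giving 50% inhibition of viral cytopathogenicity.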

The test system of test [1] is Vesicular stomatitis virus. In words: Antiviral activity against Vesicular stomatitis virus infected in primary rabbit kidney cells assessed as inhibition of virus-induced cytopathogenicity treated immediately after virus adsorption measured 2 days after virus infection. Particulars: 48 h. Type of test: functional.
The nature of test [2]: Inhibition of DNA synthesis in primary rabbit kidney cells assessed as inhibition of [3H]thymidine incorporation into DNA. The test is classed as functional. Particulars: Oryctolagus cuniculus, read-out: ID50 (the source's name). In a few lines: as §1

In brackets after ≈: the same amount, converted by molar mass. Activity calls are given as the source filed them. No cut-off for these calls is given here.

With `CO[C@H]1[C@@H](O)[C@H](n2cnc(C(N)=O)n2)O[C@@H]1CO`, the inhibition result with kidney was “inactive”. For the same molecule, the MIC50 (in the test on Coxsackievirus B4; in the test with Poliovirus 1; with Human alphaherpesvirus 1; in test [1]) was over 200 µg/mL each time.
As for `CO[C@@H]1[C@H](O)[C@@H](CO)O[C@H]1n1cnc(C(N)=O)n1`, the inhibition result in the test with kidney is “inactive”. The MIC50 (in the test with Coxsackievirus B4; in the test on Poliovirus 1; in the test on Human alphaherpesvirus 1; in test [1]) was over 200 µg/mL in each case.
Take `NC(=O)c1ncn([C@@H]2O[C@H](CO)[C@@H](O)[C@H]2O)n1` [RIBAVIRIN]: the IC50 in test [2] was 20 µg/mL (≈ 81.9 µM). In addition, the MIC50 in the test with Coxsackievirus B4 is 40 µg/mL (≈ 164 µM); with Poliovirus 1, 40 µg/mL (≈ 164 µM); with Human alphaherpesvirus 1, 20 µg/mL (≈ 81.9 µM); in test [1], 70 µg/mL (≈ 287 µM).

(Values after ChEMBL document CHEMBL3244367, “Synthesis and determination of antiviral activity of the 2'(3')-O-methyl derivatives of ribavirin (1-beta-D-ribofuranosyl-1,2,4-triazole-3-carboxamide)” (1977).)
